High-throughput results deposited in PubChem BioAssay by several laboratories.
Hits are enriched below; roughly 1.5% of the tested compounds scored in any of these assays.
DNMT1 block: DNMT1 (human) enzyme inhibition. P26358. DNMT1 molecular beacon, Hinp1I cleavage, fluorescence. inhibition (reported as % activation of signal), % at 10 µM. hit rate 0.83% among 360,000. AID 588458; in the data active = inhibition above about 50%
NSD2 inh: NSD2 (human) methyltransferase inhibition | O96028 | inhibition, % at 12.5 µM | NSD2 peptide methylation, AlphaScreen, 120 min | hit rate 0.54% among 310,000; in the data active = inhibition above about 50%
NS3 helicase inh: HCV NS3 helicase inhibition; AID 1800; inhibition, % at 10.9 µM; NS3 helicase DNA unwinding, Cy5 molecular beacon fluorescence; hit rate 0.56% among 290,000;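 active = inhibition above the mean of all tested compounds plus 3 SD, set per campaign, cut at about 35% in these data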;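 note: 0% = DMSO wells and 100% = thioflavine S control wells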
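Assay system – hepatitis C virus NS3 helicase domain fragment enzyme · Buffer or medium – MOPS pH 6.5, MgCl2, DTT, Tween20, BSA · Reagent – Cy5/quencher beacon DNA duplex and ATP to start · Compound – single 10.9 µM dose · Timing – 1 h at 25 °C · Technique – Cy5 beacon fluorescence read at start and 1 h · Measure – % inhibition of unwinding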
CASP6 VEID inh: caspase-6 (human) enzyme inhibition; P55212; purified caspase-6, Z-VEID-R110 cleavage fluorescence; inhibition, % at 12.5 µM; hit rate 0.53% among 350,000; AID 686996;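 active = mean inhibition across replicates at least about 35%, with every replicate also reaching that limit, limit read from the data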;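 note: 0% = median of neutral control wells and 100% = no fluorescence left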
Target sequence (P55212 24-179 limits assumed): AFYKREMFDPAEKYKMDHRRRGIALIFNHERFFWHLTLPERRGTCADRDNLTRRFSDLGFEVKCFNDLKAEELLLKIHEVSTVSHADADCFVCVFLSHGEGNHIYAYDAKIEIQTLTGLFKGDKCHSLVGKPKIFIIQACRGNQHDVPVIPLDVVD
Target sequence (P55212 194-293 limits assumed): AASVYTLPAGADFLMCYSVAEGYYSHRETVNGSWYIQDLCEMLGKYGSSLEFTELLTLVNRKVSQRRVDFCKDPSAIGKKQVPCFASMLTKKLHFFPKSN
DNMT1 interf DR: shows spectral interference in the DNMT1 beacon assay; shares compounds with DNMT1 block; molecular beacon fluorescence, spectral interference counter-screen; IC50, µM; 200 tested, under 10 active; AID 602382
DNMT1 inh conf: confirmation of human DNMT1 inhibitors | shares compounds with DNMT1 block | DNMT1 molecular beacon HinP1I cleavage, fluorescence | inhibition, % at 10 µM | hit rate 8% among 2,300 | AID 602385;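 active = average inhibition of at least 30% in the single-concentration confirmation test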
DNMT1 interf: beacon fluorescence artifact counter-screen. shares compounds with DNMT1 block. DNMT1 molecular beacon spectral interference counterscreen, fluorescence 485/520. activation (fluorescence interference), % at 10 µM. hit rate 1% among 2,300;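 active = activation of at least 30% at 10 µM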;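 note: DNMT1 catalytic domain with a HinP1I cleavage step and a FAM/dabcyl DNA beacon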
CASP1 counter: blocks human caspase-1 in a selectivity counter-screen; shares compounds with CASP6 VEID inh; AID 743289; activity change, negative = inhibition, % at 35 µM; 100 tested, under 10 active; purified caspase-1, Z-YVAD-R110 cleavage fluorescence;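 active = compounds lowering fluorescence whose fitted half-maximal concentration is no more than twice their top tested dose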
AlphaScreen art: interferes with AlphaScreen signal, flagging NSD2 false positives. shares compounds with NSD2 inh. AlphaScreen artifact counterscreen, preloaded methylated H4 peptide. AC35, µM (doses to about 10 µM), for the others: top-dose activity change, negative = signal loss. hit rate 9.4% among 1,500. AID 1053174
Numbers without * were called inactive; · = no result shown. Unless noted, the rule behind the calls is not given here.

SMILES	DNMT1 block	NSD2 inh	NS3 helicase inh	CASP6 VEID inh	DNMT1 inh conf	DNMT1 interf	CASP1 counter	AlphaScreen art	others
COc1ccc(C2=CC(=O)OC3(CCCCC3)O2)cc1	2	-6	4	·	·	·	·	·
COC1=C(N)C(=O)c2nc(C)ccc2C1=O	78*	189*	·	56*	53*	-7	·	-1%	DNMT1 interf DR=>99
Cc1sc2nc(SCC(=O)NCc3ccco3)n(C)c(=O)c2c1C	2	-5	-3	·	·	·	·	·
COCC(=O)Nc1ccc2c(c1)C(=O)N(C)C[C@H](OC)[C@H](C)CN(C(=O)c1ccccn1)[C@@H](C)CO2	·	·	·	3	·	·	·	·
O=C(N/N=C/c1cccn1-c1cccc(C(=O)O)c1)Nc1ccccc1	85*	24	26	·	2	14	·	·
Cc1cc(C=O)c(C)n1-c1cc(C(=O)O)cc(C(=O)O)c1	89*	84*	24	41*	13	24	7	-5%
CCCOc1ccc(/C=C2/C(=O)ON=C2C)cc1OCC	13	3	16	0	·	·	·	·
Cn1cnnc1SCC(=O)Nc1ncc([N+](=O)[O-])s1	84*	35	·	39*	·	·	-4	·
ClN=C1C=CC=CC1=NCl	114*	108*	·	·	36*	-8	·	-3%	DNMT1 interf DR=>99
CC(Cc1c[nH]c2ccccc12)C(=O)NCc1ccco1 (stereo not drawn)	74*	63*	29	42*	10	3	·	-5%
CO[C@@H]1CN(C)C(=O)c2cc(NC(C)=O)ccc2OC[C@H](C)N(Cc2cncnc2)C[C@@H]1C	·	·	·	11	·	·	·	·
C/C(=N/NC(=O)c1ccncc1)c1cc2ccc(O)cc2oc1=O	-7	2	2	-3	·	·	·	·
C[C@H]1CN([C@@H](C)CO)S(=O)(=O)c2ccc(-c3cccc(F)c3)cc2O[C@H]1CN(C)CC1CC1	·	·	·	-2	·	·	·	·
O=C(Nc1ccc(-n2nncc2-c2ccco2)cc1)c1cccc(F)c1	-6	-1	11	·	·	·	·	·
O=C(O)c1ccc(-n2cccc2/C=N\NC(=O)c2cc3cc(Br)ccc3o2)cc1	102*	58*	23	64*	75*	-3	·	-17%	DNMT1 interf DR=>99
CCCCn1c(N)c(S(=O)(=O)c2ccc(C)cc2)c2nc3ccccc3nc21	-27	-2	-6	0	·	·	·	·
CCO[C@H]1OC(C(=O)N2CCCC2)=C[C@@H](c2ccc(Br)cc2)[C@@H]1CCCO	·	·	·	-5	·	·	·	·
CCNC(=O)Nc1ccc2c(c1)C(=O)N(C)[C@H]1CC[C@H](CC(=O)NCc3ccccc3F)O[C@@H]1CO2	·	·	·	-2	·	·	·	·
O=C(CCN1CCCCC1)NCC[C@@H]1CC[C@@H](NC(=O)c2ccc(F)cc2)[C@H](CO)O1	·	·	·	-6	·	·	·	·
Cc1ccccc1-c1ccc([C@H]2[C@H](CO)N3C(=O)CN(C(=O)NC4CCCC4)C[C@@H]23)cc1	·	·	·	4	·	·	·	·
COc1ccc2c3c([nH]c2c1)[C@H](CO)N(C(=O)Nc1ccc(F)cc1)CC31CN(C(=O)c2ccccc2F)C1	·	·	·	0	·	·	·	·
O=C(Nc1ccc2nc3n(c(=O)c2c1)CCCCC3)c1c(F)ccc([N+](=O)[O-])c1F	29	25	3	60*	·	·	14	·
COC1=C(Br)C(=O)c2nc(C)ccc2C1=O	83*	186*	·	95*	41*	-8	·	-8%	DNMT1 interf DR=>99
O=C(OCc1nnc(-c2ccccc2)o1)c1ccc([N+](=O)[O-])s1	30	-1	·	99*	·	·	1	·
COCCN(C(=O)COC(=O)c1cc2c(s1)CCC2)c1c(N)n(Cc2ccccc2)c(=O)[nH]c1=O	101*	72*	·	80*	·	·	-1	·
O=C(N/N=C/c1ccc(F)cc1)c1c(O)c2ccccc2[nH]c1=O	54*	-2	8	-1	3	-6	·	·
O=C1NC(=O)C(=Cc2ccccc2[N+](=O)[O-])S1	40	34	·	67*	·	·	4	·
C[C@@H]1CCCCO[C@H](CN(C)CC2CCCCC2)[C@H](C)CN([C@H](C)CO)C(=O)c2cc(NS(=O)(=O)c3ccccc3)ccc2O1	·	·	·	1	·	·	·	·
